Assay outcomes deposited in PubChem by several laboratories.
DNA FID counter = counter-screen for HCV NS3 helicase inhibitors: DNA intercalator displacement | DNA fluorescent intercalator displacement, fluorescence | inhibition, % at 7.9 µM | 290,000 compounds, 0.17% hits | AID 1845; in the data active means inhibition above about 37%;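 further: 0% = vehicle and 100% = reference compound; higher means more ethidium bromide displaced from hairpin DNA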
RAD54 branch = blocks human RAD54 Holliday junction branch migration; 360,000 compounds, 0.14% hits; FAM/BHQ fluorescence; Q92698; inhibition, % at 10.4 µM; AID 602329;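 active means mean normalized replicate activity at least 40 and at least half of replicates scoring 40 or more; inconclusive means only one of the two criteria met; inactive means mean below 40 and under half of replicates reaching 40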;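 further: 0% = median of neutral control wells and 100% = median of positive control wells; inhibitors cause a drop in the FAM fluorescence signal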
Target sequence (Q92698 whole entry, looked up): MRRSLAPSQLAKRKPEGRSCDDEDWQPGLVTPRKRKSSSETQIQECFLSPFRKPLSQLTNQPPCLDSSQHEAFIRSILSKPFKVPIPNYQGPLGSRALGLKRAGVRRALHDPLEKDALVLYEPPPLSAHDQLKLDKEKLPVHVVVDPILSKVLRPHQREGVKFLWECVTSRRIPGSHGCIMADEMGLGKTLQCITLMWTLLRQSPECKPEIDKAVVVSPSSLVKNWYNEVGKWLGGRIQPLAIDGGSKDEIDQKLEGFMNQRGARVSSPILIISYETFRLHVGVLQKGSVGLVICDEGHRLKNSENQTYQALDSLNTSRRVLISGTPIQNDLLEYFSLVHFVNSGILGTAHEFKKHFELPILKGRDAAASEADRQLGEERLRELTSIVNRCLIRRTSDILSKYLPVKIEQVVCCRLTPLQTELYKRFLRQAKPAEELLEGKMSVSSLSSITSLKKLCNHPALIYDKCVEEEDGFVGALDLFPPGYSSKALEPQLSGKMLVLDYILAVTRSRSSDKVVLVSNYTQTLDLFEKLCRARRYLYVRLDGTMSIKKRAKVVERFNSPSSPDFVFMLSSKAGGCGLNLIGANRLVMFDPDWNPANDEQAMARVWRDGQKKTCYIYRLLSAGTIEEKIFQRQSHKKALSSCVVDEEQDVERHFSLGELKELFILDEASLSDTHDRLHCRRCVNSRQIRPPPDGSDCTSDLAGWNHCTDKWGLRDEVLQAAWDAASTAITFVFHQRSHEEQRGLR
Neddylation inh = blocks human cullin neddylation | calls only at 25 µM | P61081+Q13564 | 360,000 compounds, 0.58% hits | TR-FRET cullin neddylation, biochemical; in the data active means inhibition above about 36%
Apaf1 inhib = human Apaf-1 inhibition | O14727 | reconstituted apoptosome caspase-3 activity, DEVD-Rh110 fluorescence | inhibition, % at 20 µM | 330,000 compounds, 0.71% hits | AID 489030; active means inhibition of at least 40% at 20 µM;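 further: plate controls were DMSO wells for no effect and DEVD-CHO caspase inhibitor wells for full effect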
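detection = Rh110 fluorescence intensity | test system = biochemical Apaf-1 apoptosome reconstitution | also added = cytochrome c and DEVD-Rh110 substrate | schedule = 30 min plus 50 min, RT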
UBC13 inh = inhibitors of human UBC13 polyubiquitin chain formation; P61088; TR-FRET; inhibition, % at 20 µM; 330,000 compounds, 0.47% hits; AID 485273; in the data active means inhibition above about 45%, passing the limit was not always enough; inconclusive means no clear call, values can overlap the other calls
RAD52 inh = inhibitors of human RAD52 DNA annealing; P43351; recombinant RAD52 DNA annealing, FRET fluorescence; inhibition, % at 18.7 µM; 360,000 compounds, 0.46% hits; AID 651710;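 active means every replicate showing at least 50% inhibition; inconclusive means mean inhibition at least 50% but not in every replicate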
Apaf-1 inh conf2 = confirmation of Apaf-1 inhibitors; shares compounds with Apaf1 inhib; 1,800 compounds, 25% hits; reconstituted apoptosome, caspase-3 DEVD-Rh110 fluorescence; inhibition, % at 20 µM;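 active means mean inhibition of at least 40% at 20 µM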;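 further: plate controls were DMSO wells for no effect and DEVD-CHO caspase inhibitor control wells for full effect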
Rh110 interf inh = interferes with Rh110 fluorescence, flagging false Apaf-1 inhibitors | 1,800 tested, under 10 active | shares compounds with Apaf1 inhib | activation (fluorescence interference), % at 20 µM | AID 504615 | Rh110 fluorescence interference, quenched caspase reaction;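 active means signal rise of 40% or more at 20 µM, treated as a fluorescence artifact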
Fluor interf inh = Apaf-1 inhibitor counter-screen fluorescence artifact. shares compounds with Apaf1 inhib. fluorescence interference counterscreen, Apaf-1 assay format. IC50, µM. 460 tested, under 10 active. AID 588538; call rule not given here
Rad54 DNA ctr = binds DNA, flagging false Rad54 inhibitor hits; shares compounds with RAD54 branch; Acridine orange-DNA displacement, fluorescence polarization, 20 min; AC50, µM (highest dose often 35 µM), without a hit: at the top dose activity change, negative = DNA binding; 460 compounds, 8% hits; AID 651673;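 active means signal drop giving an AC50 within twice the top valid tested concentration of each sample, actives reach about 35 µM in these data; inactive means activity opposite to expected, plus the rest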;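 further: polarization loss reports compound binding to salmon sperm DNA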
Neddyl conf = cullin neddylation inhibition, confirmation | shares compounds with Neddylation inh | TR-FRET cullin neddylation biochemical assay | calls only at 25 µM | 1,800 compounds, 13% hits; in the data active means inhibition above about 40%;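 further: neddylation substrate is the cullin 1 ring ligase complex with SKP2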
DNA binder FP = counter-screen for RAD52 inhibitors: DNA binding compounds; AID 652128; Salmon sperm DNA/acridine orange FP displacement; 1,000 compounds, 8% hits; shares compounds with RAD52 inh; AC50, µM;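 active means fitted half-maximal concentration for signal loss at or below twice the highest dose tested, in every separate run, actives reach about 64 µM in these data; inconclusive means runs disagree, or flat partial signal loss, or poor fit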
Starred values were filed as active, the others as inactive; i = inactive; ? = inconclusive; · = no result shown; + = active, no number; ! = a repeat was not active. Shown are actives, neighbours in structure and some others; about 1.6% of the full set was active somewhere.

SMILES	DNA FID counter	RAD54 branch	Neddylation inh	Apaf1 inhib	UBC13 inh	RAD52 inh	Apaf-1 inh conf2	Rh110 interf inh	others
CCN(CC(=O)NCc1cccs1)C(=O)CCCOc1ccc(C(C)(C)C)cc1	·	5	i	42*	10	11	34	11
O=C1Cc2cc(S(=O)(=O)N3CCNCC3)ccc2N1	·	·	i	40*	-4	77*	10	6
COc1ccccc1NC(=O)N[C@H]1CC[C@@H](CC(=O)N2CCC(Cc3ccccc3)CC2)O[C@H]1CO	·	6	·	·	·	3	·	·
Cc1ccccc1S(=O)(=O)N1C[C@@H](O)COC[C@H]2O[C@@H](CC(=O)NCc3ccccc3Cl)CC[C@@H]21	·	2	·	·	·	-8	·	·
Cc1cc(=O)oc2cc(NC(=S)NCc3ccccn3)ccc12	-1	-8	i	8	18	-3	·	·
CCc1ccc(S(=O)(=O)/N=C2\C=C(NS(=O)(=O)c3ccccc3)C(=O)c3ccccc32)cc1	7	15	i	57*	-72	-22	51*	2	Fluor interf inh=>100
COc1cc(NC(C)CCCN)c2ncccc2c1 (stereo not drawn)	·	27	i	92*	-19	84*	33	-2	DNA binder FP=i
COCC(C)N1C(=O)Cc2c1nc(N)c1c(N)nc(N3CCN(c4ccccc4F)CC3)c(C#N)c21 (stereo not drawn)	-12	·	·	97*	-74	-18	25	5
O=C(C[C@@H]1CC[C@@H]2[C@H](COC[C@H](O)CN2S(=O)(=O)c2ccccc2)O1)NCc1ccc(-c2ccccc2)cc1	·	-1	·	·	·	18	·	·
Cc1cc(C(=O)Nc2cccc3c2O[C@H](CN(C)C(=O)Nc2ccc(F)cc2)[C@@H](C)CN([C@@H](C)CO)C3=O)n(C)n1	·	4	·	·	·	15	·	·
COc1cc2sc3cc(NCC[C@@H]4CCCN4C)ccc3c(=O)c2cc1OC	·	76*	i	55*	45	3	23	14	Rad54 DNA ctr=-22%
CC(=O)c1ccc(OCCCC(=O)N2CCN(S(=O)(=O)c3ccc(C)cc3C)CC2)cc1	·	-7	i	40*	28	7	32	0
COc1ccc(C2/C(=C(/O)c3ccc4c(c3)CC(C)O4)C(=O)C(=O)N2CCCn2ccnc2)cc1 (stereo not drawn)	-25	-1	i	42*	-41	-8	7	4
CN1CCc2cccc3c2[C@H]1Cc1ccc(O)c(O)c1-3	13	32	·	42*!	4	90*!	6	7	DNA binder FP=i
COc1ccc(CCN(C)C(=O)c2cccc(S(=O)(=O)NCc3ccccc3)c2)cc1OC	-36	2	i	57*	8	7	38	5
CNC(C)C#Cc1ccc2oc3cccc(OC)c3c(=O)c2c1 (stereo not drawn)	-20	?	·	17	7	-5	·	·	Rad54 DNA ctr=-14%
CO[C@@H]1CN(C)C(=O)c2ccc(NS(=O)(=O)c3cccc(F)c3)cc2OC[C@H](C)NC[C@@H]1C	·	1	·	·	·	-13	·	·
CCc1ccc(OCC(=O)N/N=C2\CC(=O)c3ccccc32)cc1	-13	1	i	84*	-10	·	54*	10	Fluor interf inh=>100
CCOC(=O)N1CCN(S(=O)(=O)c2ccc(C(=O)Nc3sc4c(c3C(=O)OC)CCN(C)C4)cc2)CC1	29	?	i	26	21	-77	·	·	Rad54 DNA ctr=-7%
CCN1/C(=C/C=C/C=C/C=C/c2sc3ccccc3[n+]2CC)Sc2ccccc21	-17	-2	i	2	25	-23	·	·
O=C1CCc2ccc(OCCCCN3CCN(c4cccc(Cl)c4Cl)CC3)cc2N1	16	3	i	43*	35	-3	18	8
O=S(=O)(NCC(c1ccccc1)N1CCNCC1)c1ccc(Cl)cc1 (stereo not drawn)	21	5	i	43*	23	·	13	12
O=C(C[C@H]1CC[C@@H](NC(=O)c2ccncc2)[C@H](CO)O1)NCc1ccncn1	·	·	·	·	·	0	·	·
Cc1ccnc(SCC(=O)Nc2sc3c(c2C#N)CCC(C(C)(C)C)C3)n1 (stereo not drawn)	-1	?	i	26	-7	·	·	·	Rad54 DNA ctr=-12%
Cc1noc(C)c1NC(=O)N(C)C[C@@H]1OCCCC[C@H](C)Oc2ccc(NS(=O)(=O)c3ccc(F)cc3)cc2C(=O)N([C@@H](C)CO)C[C@@H]1C	·	-7	·	·	·	13	·	·
SMILES	DNA FID counter	RAD54 branch	Neddylation inh	Apaf1 inhib	UBC13 inh	RAD52 inh	Apaf-1 inh conf2	Rh110 interf inh	others
Cc1ccc(NC(=S)Nc2cccc3cnccc23)cc1	4	-13	i	96*	-50	-2	20	-1
COc1cccc(CN2[C@@H]3CNC[C@H]2[C@H]3c2ccc(-c3ccccc3OC)cc2)c1	·	·	·	·	·	-50	·	·
CCNC(=O)C[C@H]1CC[C@@H]2[C@@H](COc3ccc(NC(=O)Nc4ccc(C)cc4)cc3C(=O)N2C)O1	·	5	·	·	·	0	·	·
C#CCOCCOCCOCCNc1nc(N2CCN(C(=O)Cn3cc(CCCCN)nn3)CC2)nc(N2CCN(C(=O)[C@H](CCCCN)n3cc(CCCC)nn3)CC2)n1	·	-4	i	41*	41	20	4	-7
CNC[C@@H]1Oc2cc(C#CC(C)(C)O)ccc2S(=O)(=O)N([C@H](C)CO)C[C@H]1C	·	-8	·	·	·	1	·	·
CCN(c1ccccc1)S(=O)(=O)c1ccc(Cl)c(NC(=O)CN2CCN(C)CC2)c1	·	-5	i	52*	44	7	18	6
N#Cc1nc(-c2ccco2)oc1N1CCc2ccccc2C1	-19	-4	+	52*	3	·	25	21	Neddyl conf=i
CC(C)NC(=O)N1[C@@H]2Cn3c(cccc3=O)[C@H]1[C@@H](C(=O)N1CCC(Cc3ccccc3)CC1)[C@@H]2CO	·	·	·	·	·	-10	·	·
CC(C)C[C@@H](CSc1ccc(Br)cc1)N1CCN(CCc2ccccc2)CCC1=O	·	1	i	23	23	-27	·	·
O=C(CO)N/N=C/c1cccc(Cl)c1Cl	2	·	i	-9	2	·	·	·
O=C(C[C@H]1CC[C@@H](NC(=O)CC2CC2)[C@H](CO)O1)NCc1ccccc1	·	·	·	·	·	16	·	·
Cc1cc2oc(=O)c(CC(=O)NCCCO)c(C)c2c2occ(C(C)(C)C)c12	-37	3	·	14	22	-6	·	·
COc1ccc(CCNC(=O)C(=O)NCC2CCCN2S(=O)(=O)c2ccc(OC)cc2)cc1 (stereo not drawn)	·	4	i	61*	-2	-10	12	11
CC1(C)CC(=O)C2=C(C1)c1c(ccc3ccccc13)NC2c1ccc(OCC(=O)O)cc1 (stereo not drawn)	-40	-8	·	2	-1	-13	·	·
